# Data: ChEMBL document CHEMBL1240422, “Design, synthesis and biological evaluation of 3,5-diaryl-isoxazoline/isoxazole-pyrrolobenzodiazepine conjugates as potential anticancer agents” (2010)
# Calls of active or inactive are those of the source. No cut-off for these calls is given here.
# Key:
# [1] = test system: CCRF-CEM; test: Anticancer activity against human CCRF-CEM cells after 48 hrs by SRB assay; format: functional
# [2] = test system: HL-60(TB); test: Anticancer activity against human HL-60(TB) cells after 48 hrs by SRB assay; format: functional; details: HL-60, 48 h
# [3] = test system: K562; test: Anticancer activity against human K562 cells after 48 hrs by SRB assay; format: functional; details: K562, 48 h
# [4] = test system: MOLT-4; test: Anticancer activity against human MOLT4 cells after 48 hrs by SRB assay; format: functional; details: MOLT-4, 48 h
# [5] = test system: RPMI-8226; test: Anticancer activity against human RPMI8226 cells after 48 hrs by SRB assay; format: functional; details: RPMI-8226, 48 h
# [6] = test system: SR; test: Anticancer activity against human SR cells after 48 hrs by SRB assay; format: functional
# [7] = test system: A549; test: Anticancer activity against human A549 cells after 48 hrs by SRB assay; format: functional; details: A549, 48 h
# Procedure, shortened: (§1)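 Grown in RPMI 1640 with 10% FBS and 2 mM L-glutamine at 37 °C, 5% CO2. Seeded at densities set by doubling time, then preincubated 24 h. Continuous 48 h drug exposure at four concentrations (0.1, 1, 10, 100), triplicate wells. Fixed with cold TCA (final 10%) at 4 °C, 60 min. Stained with 0.4% SRB in 1% acetic acid, eluted with 10 mM Tris base, read at 540/690 nm. Percent growth versus control wells.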
# [8] = test system: EKVX; test: Anticancer activity against human EKVX cells after 48 hrs by SRB assay; format: functional
# [9] = test system: HOP-62; test: Anticancer activity against human HOP62 cells after 48 hrs by SRB assay; format: functional; details: HOP-62, 48 h; procedure, shortened: as §1
# [10] = test system: NCI-H226; test: Anticancer activity against human NCI-H226 cells after 48 hrs by SRB assay; format: functional; details: NCI-H226, 48 h
# [11] = test system: NCI-H23; test: Anticancer activity against human NCI-H23 cells after 48 hrs by SRB assay; format: functional; details: NCI-H23, 48 h
# [12] = test system: NCI-H322M; test: Anticancer activity against human NCI-H322M cells after 48 hrs by SRB assay; format: functional
# [13] = test system: HT-29; test: Anticancer activity against human HT-29 cells after 48 hrs by SRB assay; format: functional; details: HT-29, 48 h
# [14] = test system: SF-268; test: Anticancer activity against human SF268 cells after 48 hrs by SRB assay; format: functional; details: SF-268, 48 h
# [15] = test system: SF-539; test: Anticancer activity against human SF539 cells after 48 hrs by SRB assay; format: functional; details: SF-539, 48 h
# [16] = test system: SNB-19; test: Anticancer activity against human SNB19 cells after 48 hrs by SRB assay; format: functional; details: SNB-19, 48 h
# [17] = test system: SNB-75; test: Anticancer activity against human SNB75 cells after 48 hrs by SRB assay; format: functional; details: SNB-75, 48 h
# [18] = test system: U-251; test: Anticancer activity against human U251 cells after 48 hrs by SRB assay; format: functional; details: U-251, 48 h
# [19] = test system: LOX IMVI; test: Anticancer activity against human LOXIMVI cells after 48 hrs by SRB assay; format: functional
# [20] = test system: Malme-3M; test: Anticancer activity against human MALME-3M cells after 48 hrs by SRB assay; format: functional
# [21] = test system: M14; test: Anticancer activity against human M14 cells after 48 hrs by SRB assay; format: functional; details: M14, 48 h
# [22] = test system: OVCAR-3; test: Anticancer activity against human OVCAR-3 cells after 48 hrs by SRB assay; format: functional; details: OVCAR-3, 48 h
# [23] = test system: OVCAR-4; test: Anticancer activity against human OVCAR4 cells after 48 hrs by SRB assay; format: functional; details: OVCAR-4, 48 h
# [24] = test system: OVCAR-8; test: Anticancer activity against human OVCAR8 cells after 48 hrs by SRB assay; format: functional; details: OVCAR-8, 48 h
# [25] = test system: SK-OV-3; test: Anticancer activity against human SKOV3 cells after 48 hrs by SRB assay; format: functional; details: SK-OV-3, 48 h
# [26] = test system: 786-0; test: Anticancer activity against human 786-0 cells after 48 hrs by SRB assay; format: functional; details: 786-0, 48 h
# [27] = test system: A498; test: Anticancer activity against human A498 cells after 48 hrs by SRB assay; format: functional; details: A498, 48 h
# [28] = test system: ACHN; test: Anticancer activity against human ACHN cells after 48 hrs by SRB assay; format: functional
# [29] = test system: CAKI-1; test: Anticancer activity against human Caki1 cells after 48 hrs by SRB assay; format: functional; details: CAKI-1, 48 h
# [30] = test system: RXF 393; test: Anticancer activity against human […] cells after 48 hrs by SRB assay; format: functional; details: RXF 393, 48 h
# [31] = test system: SN12C; test: Anticancer activity against human SN12C cells after 48 hrs by SRB assay; format: functional
# [32] = test system: TK-10; test: Anticancer activity against human TK10 cells after 48 hrs by SRB assay; format: functional; details: TK-10, 48 h
# [33] = test system: UO-31; test: Anticancer activity against human UO31 cells after 48 hrs by SRB assay; format: functional; details: UO-31, 48 h
# [34] = test system: MCF7; test: Anticancer activity against human MCF7 cells after 48 hrs by SRB assay; format: functional; details: MCF7, 48 h; procedure, shortened: as §1
# [35] = test system: MDA-MB-231; test: Anticancer activity against human MDA-MB-231 cells after 48 hrs by SRB assay; format: functional; details: MDA-MB-231, 48 h
# [36] = test system: MDA-MB-435; test: Anticancer activity against human MDA-MB-435 cells after 48 hrs by SRB assay; format: functional; details: MDA-MB-435, 48 h
# [37] = test system: T47D; test: Anticancer activity against human T47D cells after 48 hrs by SRB assay; format: functional
# [38] = test system: PC-3; test: Anticancer activity against human PC3 cells after 48 hrs by SRB assay; format: functional; details: PC-3, 48 h; procedure, shortened: as §1
# [39] = test system: A-375; test: Cell cycle arrest in human A375 cells assessed as accumulation at S phase at 4 uM after 24 hrs using propidium iodide staining by FACS; format: functional
# Procedure, shortened: (§2)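 Treated A375 cells (24 h) were harvested with trypsin-EDTA and fixed in ice-cold 70% ethanol (4 °C, 30 min). After a PBS wash, they were incubated with 1 mg/mL RNase A (37 °C, 30 min) and stained with propidium iodide solution containing trisodium citrate and Triton X-100. DNA content was measured by flow cytometry on 20,000 events. Controls were DMSO-treated.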
# [40] = test system: A-375; test: Cell cycle arrest in human A375 cells assessed as accumulation at G2/M phase at 4 uM after 24 hrs using propidium iodide staining by FACS; format: functional; procedure, shortened: as §2
# [41] = test system: A-375; test: Induction of apoptosis in human A375 cells assessed as reduction in CDK2 protein level at 4 uM after 24 hrs by Western blotting; format: functional, cell-based
# Procedure, shortened: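 A375 cells were treated for 24 h and lysed in ice-cold RIPA buffer (1% NP-40, 0.5% deoxycholate, 0.1% SDS, protease inhibitors). Protein was quantified by Bradford assay, and 30 µg/lane was run on 12% SDS-PAGE and transferred to PVDF. Membranes were blocked 2 h at RT in TBST with 5% blocker, incubated with primary antibody overnight at 4 °C, then with HRP secondary (1:2000, 1 h, RT). Detection was by chemiluminescence, with β-actin as loading control.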
# [42] = test system: A-375; test: Induction of apoptosis in human A375 cells assessed as caspase3 activation at 4 uM after 24 hrs by fluorimetry; format: functional, cell-based
# Procedure, shortened: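 Caspase-3 activity was measured by a fluorometric assay on lysates of treated and untreated A375 cells.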
smiles,measurement,setting,value
COc1ccc(C2=NOC(c3cc(OC)c(OC)c(OC)c3)C2)cc1OCCCCOc1cc2c(cc1OC)C(=O)N1CCC[C@H]1C=N2 (some centres not stated),GI50,[1],160 nM
same,GI50,[2],180 nM
same,GI50,[3],120 nM
same,GI50,[4],200 nM
same,GI50,[5],240 nM
same,GI50,[6],140 nM
same,GI50,[7],260 nM
same,GI50,[8],460 nM
same,GI50,[9],270 nM
same,GI50,[10],170 nM
same,GI50,[11],270 nM
same,GI50,[12],340 nM
same,GI50,[13],360 nM
same,GI50,[14],340 nM
same,GI50,[15],220 nM
same,GI50,[16],340 nM
same,GI50,[17],320 nM
same,GI50,[18],300 nM
same,GI50,[19],220 nM
same,GI50,[20],210 nM
same,GI50,[21],180 nM
same,GI50,[22],270 nM
same,GI50,[23],400 nM
same,GI50,[24],370 nM
same,GI50,[25],470 nM
same,GI50,[26],280 nM
same,GI50,[27],180 nM
same,GI50,[28],280 nM
same,GI50,[29],250 nM
same,GI50,[30],210 nM
same,GI50,[31],300 nM
same,GI50,[32],280 nM
same,GI50,[33],290 nM
same,GI50,[34],200 nM
same,GI50,[35],190 nM
same,GI50,[36],170 nM
same,GI50,[37],280 nM
same,GI50,[38],2480 nM
same,Activity,[39],3.52%
same,Activity,[40],1.23%
same,Activity,[41],Active
same,Activity,[42],Active
